# Measured values from PubChem BioAssay.
# Calls of active or inactive are those of the source.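 The calls were made as follows, unless noted: active = GFP response above 150% of the DMSO level; inconclusive = fewer than 70 events counted for a yeast strain; inactive = the rest.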
# Key:
# [1] = RPL19A-GFP modulators, yeast TOR pathway, confirmation, cell-based, S. cerevisiae, flow cytometry, cherry picks, mother/daughter gates (AID 2270;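 active = GFP response below 50% of the DMSO control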); details: S. cerevisiae RPL19A-GFP strain, 3 h, at 10 µM, stronger effect = lower value, 100 = same GFP as DMSO wells
# [2] = LAP4-GFP expression modulators in yeast, confirmation, cell-based, cherry picks, flow cytometry, mother/daughter gates (AID 2271;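 active = GFP response above 150% of the DMSO control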;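 also: ratio of sample to DMSO plate mean so 100% equals DMSO level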); details: S. cerevisiae LAP4-GFP strain, 3 h, at 10 µM, stronger effect = higher value, 100 means same as DMSO control
# Summary of the method: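 Material – Alexa Fluor 633-labelled Saccharomyces cerevisiae GFP-fusion strain, single-plex · Incubation – compound exposure 3 h at 30 °C, end-over-end rotation · Measured by – GFP by flow cytometry · Measure – median GFP fluorescence as percent of plate-mean DMSO wells · Control set – positive rapamycin (400 ng/mL), negative DMSO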
# [3] = modulators of MEP2-GFP levels in yeast, confirmation, S. cerevisiae, flow cytometry GFP, cherry picks (AID 2272;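 active = GFP response above 150% of the DMSO control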;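 also: ratio of well signal to plate DMSO mean so 100% equals DMSO level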); details: S. cerevisiae MEP2-GFP strain, 3 h, at 10 µM, stronger effect = higher value
# [4] = AGP1-GFP expression modulators, hit retest, confirmation, cell-based, flow cytometry, S. cerevisiae, cherry picks (AID 2273);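 also: median GFP channel fluorescence over the whole cell population gate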; details: S. cerevisiae AGP1-GFP strain, 3 h, at 10 µM
# [5] = modulators of CIT2-GFP expression in yeast, confirmation, S. cerevisiae, GFP fusion, cherry picks, mother/daughter gates (AID 2274); details: S. cerevisiae CIT2-GFP strain, flow cytometry, 3 h, at 10 µM, stronger effect = higher value
# [6] = measured here: daughter cell gate
# [7] = measured here: mother cell gate
# [8] = measured here: daughter cell gate response
# [9] = measured here: mother cell gate response
SMILES,GFP response vs DMSO [1],"GFP response vs DMSO [1, 6] [%]","GFP response vs DMSO [1, 7] [%]",GFP response relative to DMSO [2],"GFP response relative to DMSO [2, 8] [%]","GFP response relative to DMSO [2, 9] [%]",GFP response vs DMSO [3],"GFP response, % of DMSO [4]","GFP response, % of DMSO [5]","GFP response, % of DMSO [5, 6] [%]","GFP response, % of DMSO [5, 7] [%]"
O=[N+]([O-])c1cc(/C=N/O)ccc1Oc1ccccc1Cl,76.7% (inactive),75.3,70.2,146% (inactive),106,134,146% (inactive),135% (inactive),155% (active),–,–
O=C(CCS(=O)(=O)Cc1ccccc1F)NCCc1ccc(Cl)cc1,97.8% (inactive),102,93.7,101% (inactive),99,101,101% (inactive),99.1% (inactive),100% (inactive),99.3,99.3
CCc1oc2ccccc2c1C(=O)CCN1CCCCC1,99.6% (inactive),98.4,99.6,102% (inactive),99.1,103,101% (inactive),101% (inactive),98.8% (inactive),99.2,96.8
O=C(O)c1ccccc1C(=O)N1CCN(c2ccccc2)CC1,99.2% (inactive),99.9,99.7,96.7% (inactive),96,96.1,98.3% (inactive),101% (inactive),103% (inactive),105,102
CCCn1c(=N)c(C(=O)NC2CCCC2)cc2c(=O)n3cccc(C)c3nc21,100% (inactive),85.2,78,96.2% (inactive),100,99.3,104% (inactive),104% (inactive),104% (inactive),–,–
O=S(=O)(c1ccc(NC(=S)N/N=C/c2cccc(Oc3ccccc3)c2)cc1)N1CCOCC1,97.8% (inactive),98.6,97.3,94.9% (inactive),93.5,96.2,105% (inactive),106% (inactive),102% (inactive),103,103
COc1ccc(OC(=O)c2cccc(S(=O)(=O)N3CCCC3)c2)cc1,96.6% (inactive),95.4,96.1,90.2% (inactive),91.2,89.7,105% (inactive),96.4% (inactive),103% (inactive),103,101
CCCc1[nH]nc2c1C(c1ccc(OC(=O)N3CCOCC3)cc1)C(C#N)=C(N)O2 (stereo not given),98.2% (inactive),97.1,96.4,97.9% (inactive),94.4,94,100% (inactive),102% (inactive),101% (inactive),–,–
CN(C)c1ccc(N=Cc2nc(-c3ccccc3)oc2OC(=O)c2cccc(Br)c2)cc1,96.2% (inactive),90.4,89.1,93.7% (inactive),84.2,93,94.4% (inactive),98.1% (inactive),92.2% (inactive),–,–
O=C(Nc1nc(-c2ccccc2)cs1)c1cccc([N+](=O)[O-])c1,102% (inactive),100,94.5,101% (inactive),95.9,95.2,105% (inactive),108% (inactive),98.8% (inactive),–,–
Nc1ccc(S(=O)(=O)c2ccccc2)nc1,103% (inactive),104,104,99.8% (inactive),98.7,99.3,104% (inactive),95.7% (inactive),95.2% (inactive),94.8,94.4
CNc1nc(-c2ccccc2)cc(C(F)(F)F)c1C#N,97.4% (inactive),95.3,92.9,96.2% (inactive),95.6,93.1,104% (inactive),102% (inactive),102% (inactive),99.7,98.7
CC1CCCCN1S(=O)(=O)c1ccc(C(=O)Nc2nnc(-c3ccccc3Cl)o2)cc1 (stereo not given),97.8% (inactive),97.9,98.4,94.1% (inactive),94.4,91.9,102% (inactive),98.3% (inactive),99.7% (inactive),101,98.5
COc1ccc(C(=O)c2nccc3ccccc23)cc1,96.8% (inactive),86.1,91.3,106% (inactive),104,99.3,96.2% (inactive),100% (inactive),98.3% (inactive),–,–
O=C(c1ccc([N+](=O)[O-])o1)N(Cc1nnc(-c2ccccc2Cl)o1)C1CC1,99.4% (inactive),100,99.5,98.2% (inactive),99.1,98.4,99% (inactive),101% (inactive),98.8% (inactive),101,96.8
CCCc1[nH]nc2c1C1(C(=O)N(C(C)C)c3ccccc31)C(C#N)=C(N)O2 (stereo not given),98.2% (inactive),99.8,98.2,96.5% (inactive),104,96.4,106% (inactive),99.1% (inactive),98.6% (inactive),101,99.3
CCn1c(=O)c(C(=O)NCCc2ccccc2)c(O)c2ccccc21,98.5% (inactive),99.8,98.8,95.3% (inactive),96,97.4,103% (inactive),108% (inactive),98.6% (inactive),99.3,98.2
O=C(Nc1ccc(F)cc1)c1cc2cc(Cl)ccc2[nH]1,97% (inactive),96.9,96.2,101% (inactive),97.6,94,100% (inactive),102% (inactive),99.7% (inactive),–,92.6

SMILES,GFP response vs DMSO [1],"GFP response vs DMSO [1, 6] [%]","GFP response vs DMSO [1, 7] [%]",GFP response relative to DMSO [2],"GFP response relative to DMSO [2, 8] [%]","GFP response relative to DMSO [2, 9] [%]",GFP response vs DMSO [3],"GFP response, % of DMSO [4]","GFP response, % of DMSO [5]","GFP response, % of DMSO [5, 6] [%]","GFP response, % of DMSO [5, 7] [%]"
COc1ccc(/C=C/C(=O)c2ccc(OC)cc2O)cc1,99.9% (inactive),100,99.3,98.8% (inactive),99.3,100,104% (inactive),100% (inactive),102% (inactive),102,100
Cc1cc(Br)c2c(c1)/C(=C/C(=O)c1cccs1)C(=O)N2,99.6% (inactive),99.1,99.2,115% (inactive),115,117,105% (inactive),107% (inactive),98.4% (inactive),93.7,95.7
O=C(COc1ccccc1)Nc1c2c(nn1-c1ccccc1)CS(=O)C2 (stereo not given),97.1% (inactive),96.4,96.5,97.7% (inactive),99,96.4,103% (inactive),104% (inactive),98.6% (inactive),97.6,100
COc1ccc(CC(=O)Oc2ccccc2C)cc1,98% (inactive),99.6,98.3,100% (inactive),97.9,98.5,102% (inactive),94.3% (inactive),96.4% (inactive),96.4,95.6
CSc1ccc(/C=C/C(=O)c2c(O)cc(C)oc2=O)cc1,105% (inactive),106,103,131% (inactive),125,135,120% (inactive),96.3% (inactive),–,–,–
COc1cc(NC(C)=O)ccc1NC(=O)c1cc2ccccc2o1,99% (inactive),97.8,98.2,95% (inactive),97.2,96.2,100% (inactive),102% (inactive),100% (inactive),98.1,101
Cc1ccc(NC(=S)N(CCCN2CCOCC2)Cc2cccs2)c(C)c1,97.6% (inactive),97.8,97.9,102% (inactive),104,101,99.5% (inactive),96% (inactive),99.3% (inactive),100,98
O=C(Nc1c(-c2ccccc2)nc2ccccn12)c1ccco1,100% (inactive),102,99.8,99.2% (inactive),94.4,96.1,98.3% (inactive),98.9% (inactive),103% (inactive),–,106
CC1=CC(=O)C(C(C)C)=C/C1=N/OS(=O)(=O)c1ccccc1,78.6% (inactive),51.6,71.3,271% (active),175,270,127% (inactive),118% (inactive),99.7% (inactive),111,83.8
CCCOc1ccc(C(=O)NNC(=S)NC(=O)CC)cc1,126% (inactive),103,117,181% (active),120,169,139% (inactive),130% (inactive),132% (inactive),121,117
Cc1[nH]c2ccccc2c1C(=O)C(C)OC(=O)C1CCC1 (stereo not given),98.2% (inactive),98.1,97.8,100% (inactive),101,100,110% (inactive),105% (inactive),106% (inactive),103,106
COc1ccccc1C(=O)NNC(=O)C(=O)Nc1cccc(Cl)c1C,106% (inactive),111,101,112% (inactive),118,109,116% (inactive),109% (inactive),119% (inactive),122,113
COc1ccc(Br)cc1/C=N/NC(=O)Cn1nnnc1N,99.2% (inactive),97.6,103,99.2% (inactive),97.6,100,109% (inactive),95.8% (inactive),104% (inactive),103,106
O=C(/C(=C/c1ccccc1)n1cncn1)c1ccc(Cl)cc1Cl,96% (inactive),92.7,93.5,149% (inactive),125,162,98.8% (inactive),106% (inactive),86% (inactive),85.7,79.8
Cc1nn2c(NCCCN3CCOCC3)c3c(nc2c1-c1ccccc1)CCC3,101% (inactive),102,101,98.2% (inactive),97.5,98.4,99% (inactive),103% (inactive),100% (inactive),101,101
O=C(OCn1ncc(Br)c(Br)c1=O)c1c(F)cccc1F,93.3% (inactive),94,90.6,168% (active),153,175,98.8% (inactive),116% (inactive),97.2% (inactive),105,88.8
CCn1cc(/C=C/c2cc[n+](C)cc2)c2ccccc21,105% (inactive),101,107,117% (inactive),119,117,154% (inactive),108% (inactive),–,–,–
